These results are taken from ChEMBL document CHEMBL4613248, “Twelfth-Position Deuteration of Nevirapine Reduces 12-Hydroxy-Nevirapine Formation and Nevirapine-Induced Hepatocyte Death” (J Med Chem, 2020).

Data set [1] is described as follows: Drug metabolism in C57BL/6J mouse primary hepatocytes assessed as Cytochrome P450-mediated formation of 12-OHD2NVP at 10 uM incubated for 24 hrs by uHPLC-MS analysis. In kind it is ADME, cell-based. Put shortly:
(§1)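 Fresh hepatocytes from male C57BL/6J mice (8–13 weeks), adhered overnight, then 10 μM substrate or vehicle (0.1% DMSO) for 24 h. Medium extracted with acetonitrile (50% final), dried, reconstituted in methanol; uHPLC-Orbitrap targeted SIM plus PRM (monooxygenated metabolites) or high-resolution ions (O-glucuronides, 459.1510/462.1700 ±5 ppm); four experimental replicates.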

Data set [2] is described as follows: Drug metabolism in C57BL/6J mouse primary hepatocytes assessed as Cytochrome P450-mediated formation of 8-OHD3NVP at 10 uM incubated for 24 hrs by uHPLC-MS analysis. In kind it is ADME, cell-based. Summed up: as §1
Data set [3] deals with Cytochrome P450 3A5 (Homo sapiens, UniProt P20815). Description: Drug metabolism assessed as human CYP3A5-mediated formation of 12-OHNVP at 10 uM pre-incubated for 30 mins followed by addition of NADPH regenerating reagents by uHPLC-MS analysis. It is filed as ADME. As to conditions: recombinant enzyme. Summed up: (§2)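 Insect-cell microsomes with single cDNA-expressed human P450 (100 nM) in 0.1 M potassium phosphate; 10 μM substrate prewarmed 5 min at 37 °C with NADPH-regenerating system, reaction started by adding microsomes; 30 min at 37 °C, 0.1% DMSO. Stopped, dried, reconstituted in methanol; triple-quadrupole SRM (12-OH 283.1→223.0, 2-OH 283.1→160.9, 3-OH 283.1→241.9), peak height; three replicates, mean ± SD.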
Cytochrome P450 3A5, sequence (P20815 whole entry): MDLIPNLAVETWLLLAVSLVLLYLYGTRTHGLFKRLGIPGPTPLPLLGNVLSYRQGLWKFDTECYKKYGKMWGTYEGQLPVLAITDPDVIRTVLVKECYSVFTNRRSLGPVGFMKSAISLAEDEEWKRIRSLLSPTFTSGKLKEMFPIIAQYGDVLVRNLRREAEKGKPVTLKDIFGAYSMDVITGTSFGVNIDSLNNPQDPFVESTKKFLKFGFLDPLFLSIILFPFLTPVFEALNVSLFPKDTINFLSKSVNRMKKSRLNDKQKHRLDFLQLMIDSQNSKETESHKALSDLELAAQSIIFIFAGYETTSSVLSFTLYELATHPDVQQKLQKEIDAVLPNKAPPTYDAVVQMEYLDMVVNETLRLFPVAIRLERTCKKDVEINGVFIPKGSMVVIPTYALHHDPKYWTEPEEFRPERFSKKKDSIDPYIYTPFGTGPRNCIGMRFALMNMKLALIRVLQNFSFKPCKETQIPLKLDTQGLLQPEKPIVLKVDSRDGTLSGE

Data set [4] concerns the target T1, Cytochrome P450 2B6 (Homo sapiens, UniProt P20813).
T1 sequence (P20813 whole entry): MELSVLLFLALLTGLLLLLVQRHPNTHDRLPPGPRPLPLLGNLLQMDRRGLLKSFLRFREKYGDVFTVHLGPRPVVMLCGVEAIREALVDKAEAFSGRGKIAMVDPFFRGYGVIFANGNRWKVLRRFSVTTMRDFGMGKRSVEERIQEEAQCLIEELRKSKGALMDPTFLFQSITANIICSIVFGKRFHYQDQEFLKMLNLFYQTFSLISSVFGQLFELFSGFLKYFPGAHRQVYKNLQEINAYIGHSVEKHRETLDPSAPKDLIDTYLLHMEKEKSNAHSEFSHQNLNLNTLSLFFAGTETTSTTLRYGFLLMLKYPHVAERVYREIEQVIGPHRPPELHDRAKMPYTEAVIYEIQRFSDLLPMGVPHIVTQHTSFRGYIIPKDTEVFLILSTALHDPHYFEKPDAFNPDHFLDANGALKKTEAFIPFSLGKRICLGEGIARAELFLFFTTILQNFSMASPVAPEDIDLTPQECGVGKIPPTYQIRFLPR
Description: Drug metabolism assessed as human CYP2B6-mediated formation of 12-OHNVP at 10 uM pre-incubated for 30 mins followed by addition of NADPH regenerating reagents by uHPLC-MS analysis. It is filed as ADME. As to conditions: recombinant enzyme. Put shortly:
as §2

Data set [5] deals with Cytochrome P450 3A4 (Homo sapiens, UniProt P08684). Description: Drug metabolism assessed as human CYP3A4-mediated formation of 2-OHNVP at 10 uM pre-incubated for 30 mins followed by addition of NADPH regenerating reagents by uHPLC-MS analysis. In kind it is ADME. The settings on record: recombinant enzyme. Summed up: as §2
Cytochrome P450 3A4, sequence (P08684 whole entry): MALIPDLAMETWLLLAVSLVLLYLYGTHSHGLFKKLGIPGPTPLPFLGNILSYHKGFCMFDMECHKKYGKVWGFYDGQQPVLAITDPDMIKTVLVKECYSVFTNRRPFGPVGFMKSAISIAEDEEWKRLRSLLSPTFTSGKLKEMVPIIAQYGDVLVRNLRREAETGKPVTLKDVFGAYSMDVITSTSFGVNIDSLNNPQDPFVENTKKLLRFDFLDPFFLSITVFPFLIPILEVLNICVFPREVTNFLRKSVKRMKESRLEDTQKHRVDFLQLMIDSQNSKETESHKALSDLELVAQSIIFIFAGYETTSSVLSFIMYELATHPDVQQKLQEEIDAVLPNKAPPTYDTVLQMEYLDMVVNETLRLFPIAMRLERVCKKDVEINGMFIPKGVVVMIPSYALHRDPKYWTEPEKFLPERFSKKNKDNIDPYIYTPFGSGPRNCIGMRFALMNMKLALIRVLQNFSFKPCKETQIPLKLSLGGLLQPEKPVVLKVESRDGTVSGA
Data set [6] concerns the target T1, Cytochrome P450 2B6. The data set is described as follows: Drug metabolism assessed as human CYP2B6-mediated formation of 3-OHNVP at 10 uM pre-incubated for 30 mins followed by addition of NADPH regenerating reagents by uHPLC-MS analysis. The settings on record: recombinant enzyme. It is filed as ADME. Put shortly: as §2
Data set [7] has as its system Cytochrome P450. Description: Drug metabolism in human liver microsomes assessed as Cytochrome P450-mediated formation of 3-OHNVP formation at 5 to 400 uM in presence of NADPH regenerating reagents by uHPLC-MS/MS analysis. It is filed as ADME. Put shortly: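 Pooled human liver microsomes (2.5 mg/mL) with NADPH-regenerating system, substrate 5–400 μM, 30 min at 37 °C, 0.1% DMSO (0.2% at 400 μM); 2- and 3-OH metabolites by uHPLC-MS/MS Orbitrap; three replicates, mean ± SD.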

Data set [8] has as its system Hepatocyte. The data set is described as follows: Induction of change in Rps27a protein expression in C57BL/6J mouse primary hepatocytes at 400 uM incubated for 8 hrs by relative-quantitation label-free proteomics analysis relative to NVP. In kind it is cell-based. Put shortly: (§3)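 Fresh primary hepatocytes from male C57BL/6J mice aged 8–13 weeks, adhered overnight, then given fresh medium containing compound (400 μM), NVP (400 μM) or vehicle (0.2% DMSO) for 8 h. Lysate reduced (DTT) and alkylated (iodoacetamide), acetone-precipitated and digested with trypsin. Label-free Top10 nanoLC-MS with precursor ion area quantitation; unpaired t test P values, Cohen's d effect size.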

Data set [9] concerns Hepatocyte. Description: Induction of change in Actb protein expression in C57BL/6J mouse primary hepatocytes at 400 uM incubated for 8 hrs by relative-quantitation label-free proteomics analysis relative to NVP. It is filed as cell-based. Put shortly: as §3
Data set [10] concerns Hepatocyte. The data set is described as follows: Induction of change in Slc22a28 protein expression in C57BL/6J mouse primary hepatocytes at 400 uM incubated for 8 hrs by relative-quantitation label-free proteomics analysis relative to NVP. It is filed as cell-based. Put shortly:
as §3

Data set [11] relates to Hepatocyte. The data set is described as follows: Induction of change in CYB5A protein expression in human primary hepatocytes at 10 uM incubated for 48 hrs by relative-quantitation label-free proteomics analysis relative to NVP. In kind it is cell-based. Put shortly: (§4)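 Cryoplateable pooled human hepatocytes (10 mixed-sex donors per pool; three pools), adhered overnight, then given fresh medium containing compound (10 μM), NVP (10 μM) or vehicle (0.1% DMSO) for 48 h. Lysate reduced (DTT) and alkylated (iodoacetamide), acetone-precipitated and digested with trypsin. Label-free Top10 nanoLC-MS with precursor ion area quantitation; unpaired t test P values, Cohen's d effect size.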

The test system of data set [12] is Hepatocyte. Description: Induction of change in NOL6 protein expression in human primary hepatocytes at 10 uM incubated for 48 hrs by relative-quantitation label-free proteomics analysis relative to NVP. It is filed as cell-based. Summed up:
as §4

Data set [13] has as its system Hepatocyte. Description: Induction of change in TMED9 protein expression in human primary hepatocytes at 10 uM incubated for 48 hrs by relative-quantitation label-free proteomics analysis relative to NVP. In kind it is cell-based. Summed up:
as §4

In data set [14] the test system is Hepatocyte. The data set is described as follows: Induction of change in CCAR2 protein expression in human primary hepatocytes at 10 uM incubated for 48 hrs by relative-quantitation label-free proteomics analysis relative to NVP. In kind it is cell-based. Put shortly:
as §4

The subject of data set [15] is Hepatocyte. Description: Induction of change in MSRA protein expression in human primary hepatocytes at 10 uM incubated for 48 hrs by relative-quantitation label-free proteomics analysis relative to NVP. In kind it is cell-based. Summed up: as §4
In data set [16] the test system is Hepatocyte. The data set is described as follows: Induction of change in AKAP2 protein expression in human primary hepatocytes at 10 uM incubated for 48 hrs by relative-quantitation label-free proteomics analysis relative to NVP. In kind it is cell-based. Put shortly: as §4

In the case of `[2H]C([2H])([2H])c1ccnc2c1NC(=O)c1cccnc1N2C1CC1`, the Drug metabolism result in [1] was “Metabolite_Detected”; in data set [2], “Metabolite_Notdetected”; in data set [3] it was “Metabolite_Notdetected”; in data set [4], “Metabolite_Detected”; in data set [5], “Metabolite_Detected”; in data set [6], “Metabolite_Detected”. Besides, the Drug metabolism entry in data set [7] is given as “Metabolite_Detected”. The “fold change (FC)” value in [8] is 3.03; in [9], 1.05; in [10] it was -1.66; in data set [11], -1.5; in [12], -1.85; in data set [13], -1.93. For the same compound, the entries for the “fold change (FC)” value in [14], in data set [15] and in data set [16] were -2.05, -2.05 and -2.67, respectively.
